According to ChEMBL document CHEMBL1135955, “Substituted benzocyloheptenes as potent and selective alpha(v) integrin antagonists” (Bioorg Med Chem Lett, 2002):

Assays:
[1] = molecular target: Integrin alpha-IIb/beta-3 (Homo sapiens, UniProt P05106+P08514); test: Displacement of fibrinogen from Human integrin alphaIIb-beta3; format: protein-complex assay
Outline: (§1)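 Purified-receptor ligand-binding assay on human integrins αvβ3 and αvβ5 (vitronectin displacement) and αIIbβ3 (receptor from platelets). Bound ligand was detected indirectly by colorimetric reading after adding an anti-biotin antibody coupled to alkaline phosphatase. IC50 came from sigmoid variable-slope fits of dose–response data from at least two experiments per compound.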

IGROV-1 = test: Cellular adhesion inhibitory concentration with IGROV-1 cell line.; format: functional, cell-based; conditions: Homo sapiens
Outline: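 Human ovarian carcinoma IGROV-1 cells were preincubated with compound before adhesion. They were then washed, fixed and stained with crystal violet, and adhesion was quantified by image analysis. IC50 came from sigmoid variable-slope fits of dose–response sets from at least two experiments.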

Integrin alpha-V/beta-3 = Integrin alpha-V/beta-3 (Homo sapiens, UniProt P05106+P06756); test: Displacement of vitronectin from Human integrin alphaV-beta3; format: protein-complex assay; outline: as §1
Sequence of Integrin alpha-V/beta-3 (P05106 27-788 limits assumed): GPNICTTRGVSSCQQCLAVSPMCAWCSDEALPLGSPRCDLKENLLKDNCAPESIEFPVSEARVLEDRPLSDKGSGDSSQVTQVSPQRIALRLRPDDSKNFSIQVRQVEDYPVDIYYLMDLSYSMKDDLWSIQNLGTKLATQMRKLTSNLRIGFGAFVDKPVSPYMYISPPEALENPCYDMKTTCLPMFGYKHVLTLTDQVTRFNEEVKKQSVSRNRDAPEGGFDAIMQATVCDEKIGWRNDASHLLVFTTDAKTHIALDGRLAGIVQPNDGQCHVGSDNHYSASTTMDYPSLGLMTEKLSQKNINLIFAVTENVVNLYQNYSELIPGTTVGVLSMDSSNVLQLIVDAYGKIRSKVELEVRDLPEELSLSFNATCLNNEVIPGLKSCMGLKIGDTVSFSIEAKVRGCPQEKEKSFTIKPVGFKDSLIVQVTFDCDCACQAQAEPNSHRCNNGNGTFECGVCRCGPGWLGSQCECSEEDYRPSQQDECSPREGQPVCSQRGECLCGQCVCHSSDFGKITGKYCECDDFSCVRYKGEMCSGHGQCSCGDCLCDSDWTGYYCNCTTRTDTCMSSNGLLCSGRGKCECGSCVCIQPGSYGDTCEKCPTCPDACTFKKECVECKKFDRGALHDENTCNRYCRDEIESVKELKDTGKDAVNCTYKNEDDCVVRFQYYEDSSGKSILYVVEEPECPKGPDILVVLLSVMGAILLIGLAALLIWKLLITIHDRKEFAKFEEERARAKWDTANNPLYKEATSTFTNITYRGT
Sequence of Integrin alpha-V/beta-3 (P06756 31-889 limits assumed): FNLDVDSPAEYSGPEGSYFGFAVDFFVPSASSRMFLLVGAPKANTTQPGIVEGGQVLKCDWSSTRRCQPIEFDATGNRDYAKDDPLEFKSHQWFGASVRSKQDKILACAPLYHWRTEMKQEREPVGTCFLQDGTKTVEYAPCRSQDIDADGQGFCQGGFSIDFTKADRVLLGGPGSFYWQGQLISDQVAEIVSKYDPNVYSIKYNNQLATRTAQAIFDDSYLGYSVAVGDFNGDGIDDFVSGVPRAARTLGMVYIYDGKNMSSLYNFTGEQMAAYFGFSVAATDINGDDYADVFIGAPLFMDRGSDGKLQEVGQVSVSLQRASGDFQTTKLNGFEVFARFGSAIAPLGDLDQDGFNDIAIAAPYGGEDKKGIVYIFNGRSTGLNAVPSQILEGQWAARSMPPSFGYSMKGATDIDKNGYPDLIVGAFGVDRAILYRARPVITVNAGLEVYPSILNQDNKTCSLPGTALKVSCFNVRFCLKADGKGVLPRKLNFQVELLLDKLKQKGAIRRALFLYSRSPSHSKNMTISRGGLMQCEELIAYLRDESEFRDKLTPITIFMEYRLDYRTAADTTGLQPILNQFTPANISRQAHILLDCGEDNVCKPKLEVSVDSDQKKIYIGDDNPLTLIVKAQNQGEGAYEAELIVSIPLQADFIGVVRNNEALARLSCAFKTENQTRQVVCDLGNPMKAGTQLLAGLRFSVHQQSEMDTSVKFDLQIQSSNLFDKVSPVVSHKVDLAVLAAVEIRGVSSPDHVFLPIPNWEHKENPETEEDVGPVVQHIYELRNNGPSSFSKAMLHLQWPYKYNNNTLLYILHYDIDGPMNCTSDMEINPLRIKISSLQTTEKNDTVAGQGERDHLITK
Sequence of Integrin alpha-V/beta-3 (P06756 891-1048 limits assumed): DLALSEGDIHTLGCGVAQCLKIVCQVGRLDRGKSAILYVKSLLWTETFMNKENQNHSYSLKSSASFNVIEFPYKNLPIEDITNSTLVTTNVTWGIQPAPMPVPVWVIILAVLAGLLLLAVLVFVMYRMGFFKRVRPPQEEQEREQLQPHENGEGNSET

Homo sapiens = species on record: Homo sapiens; test: Oral absorption using Caco-2 cell monolayers.; format: ADME; conditions: in vitro
Integrin alpha-V/beta-5 = Integrin alpha-V/beta-5 (Homo sapiens, UniProt P06756+P18084); test: Displacement of vitronectin from human integrin alphaV-beta5; format: protein-complex assay; outline: as §1
Sequence of Integrin alpha-V/beta-5 (P06756 31-889 limits assumed): as the sequence (P06756 31-889 limits assumed) above
Sequence of Integrin alpha-V/beta-5 (P06756 891-1048 limits assumed): as the sequence (P06756 891-1048 limits assumed) above
Sequence of Integrin alpha-V/beta-5 (P18084 24-799 limits assumed): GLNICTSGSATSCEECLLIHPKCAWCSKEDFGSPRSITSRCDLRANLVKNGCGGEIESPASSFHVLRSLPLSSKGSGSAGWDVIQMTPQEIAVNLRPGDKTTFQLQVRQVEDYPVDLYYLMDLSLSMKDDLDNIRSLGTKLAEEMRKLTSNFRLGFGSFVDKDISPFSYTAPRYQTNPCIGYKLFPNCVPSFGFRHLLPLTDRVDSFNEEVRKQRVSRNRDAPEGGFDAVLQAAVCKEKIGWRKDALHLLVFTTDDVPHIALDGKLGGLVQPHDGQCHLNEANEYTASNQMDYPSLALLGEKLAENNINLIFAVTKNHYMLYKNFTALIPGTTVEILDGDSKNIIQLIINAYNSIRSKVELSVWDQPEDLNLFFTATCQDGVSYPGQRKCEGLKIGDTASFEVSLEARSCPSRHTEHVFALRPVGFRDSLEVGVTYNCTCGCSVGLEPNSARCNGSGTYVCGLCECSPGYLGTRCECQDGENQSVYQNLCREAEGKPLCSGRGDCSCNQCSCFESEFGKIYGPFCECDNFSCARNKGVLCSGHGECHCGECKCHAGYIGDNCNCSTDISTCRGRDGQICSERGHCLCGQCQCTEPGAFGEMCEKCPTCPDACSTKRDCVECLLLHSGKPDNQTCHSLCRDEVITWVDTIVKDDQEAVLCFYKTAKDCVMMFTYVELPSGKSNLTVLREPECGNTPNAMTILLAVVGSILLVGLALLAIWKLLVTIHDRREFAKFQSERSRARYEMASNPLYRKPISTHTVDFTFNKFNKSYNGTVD

Sequence of Integrin alpha-IIb/beta-3 (P05106 27-788 limits assumed): as the sequence (P05106 27-788 limits assumed) above
Sequence of Integrin alpha-IIb/beta-3 (P08514 32-887 limits assumed): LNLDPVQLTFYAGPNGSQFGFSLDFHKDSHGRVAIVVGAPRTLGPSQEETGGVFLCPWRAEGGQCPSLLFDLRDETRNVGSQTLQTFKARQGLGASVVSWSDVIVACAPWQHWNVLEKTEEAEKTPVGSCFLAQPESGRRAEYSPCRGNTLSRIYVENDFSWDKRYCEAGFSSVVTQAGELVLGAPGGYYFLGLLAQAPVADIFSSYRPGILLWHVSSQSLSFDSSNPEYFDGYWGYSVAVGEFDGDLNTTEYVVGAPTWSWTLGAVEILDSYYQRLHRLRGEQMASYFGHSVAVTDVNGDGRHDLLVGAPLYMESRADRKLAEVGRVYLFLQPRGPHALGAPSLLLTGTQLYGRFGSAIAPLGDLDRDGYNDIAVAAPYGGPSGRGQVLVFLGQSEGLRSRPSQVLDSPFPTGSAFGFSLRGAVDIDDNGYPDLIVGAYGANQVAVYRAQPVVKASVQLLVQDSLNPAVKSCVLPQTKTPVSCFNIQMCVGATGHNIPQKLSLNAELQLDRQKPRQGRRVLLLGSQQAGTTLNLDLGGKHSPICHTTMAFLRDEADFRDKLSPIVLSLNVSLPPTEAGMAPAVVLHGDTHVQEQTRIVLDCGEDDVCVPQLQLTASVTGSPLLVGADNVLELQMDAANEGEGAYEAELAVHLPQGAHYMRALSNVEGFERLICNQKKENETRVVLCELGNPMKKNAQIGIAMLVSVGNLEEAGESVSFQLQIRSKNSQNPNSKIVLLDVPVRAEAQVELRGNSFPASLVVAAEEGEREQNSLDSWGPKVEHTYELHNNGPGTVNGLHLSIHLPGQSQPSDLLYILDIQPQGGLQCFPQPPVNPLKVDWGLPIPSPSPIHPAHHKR
Sequence of Integrin alpha-IIb/beta-3 (P08514 891-1039 limits assumed): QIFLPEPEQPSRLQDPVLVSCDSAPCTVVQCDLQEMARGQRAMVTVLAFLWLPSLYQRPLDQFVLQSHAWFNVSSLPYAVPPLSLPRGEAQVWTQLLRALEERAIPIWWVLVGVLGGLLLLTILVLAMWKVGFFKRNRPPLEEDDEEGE

Structure (SMILES)	IC50 [1] [nM]	IC50 (IGROV-1) [nM]	IC50 (Integrin alpha-V/beta-3) [nM]	Absorption (Homo sapiens) [%]	IC50 (Integrin alpha-V/beta-5) [nM]
O=C(O)CC1CC(CNC(=O)CCCNc2nc3ccccc3[nH]2)=CCc2ccccc21 (stereo not given)	1020	1.8	0.6	< 20	0.5
O=C(O)CC1CC(CNC(=O)CCCNC2=NCCN2)=CCc2ccccc21 (stereo not given)	110	18	0.3	< 20	0.2
O=C(O)CC1CC(CNC(=O)CCCNc2ccccn2)=CCc2ccccc21 (stereo not given)	4360	2	1.9	95	0.8
O=C(O)CC1CC(CNC(=O)CCCCNc2ccccn2)=CCc2ccccc21 (stereo not given)	1200	12	2.7	96	0.9
O=C(O)CC1CC(CNC(=O)CCCc2ccc3c(n2)NCCC3)=CCc2ccccc21 (stereo not given)	1490	6.9	0.3	92	0.3
CN(CCCC(=O)NCC1=CCc2ccccc2C(CC(=O)O)C1)c1ccccn1 (stereo not given)	667	2030	68	94	40
O=C(O)CC1CC(CNC(=O)CCCNc2nccs2)=CCc2ccccc21 (stereo not given)	> 10000	40	45	96	20
O=C(O)CC1CC(CNC(=O)CCNc2ccccn2)=CCc2ccccc21 (stereo not given)	1700	338	584	93	22
O=C(O)CC1CC(CNC(=O)CCCNC2=NCCCN2)=CCc2ccccc21 (stereo not given)	330	2.7	0.2	< 20	0.1
O=C(O)CC1CC(CNC(=O)CCNCc2ccccn2)=CCc2ccccc21 (stereo not given)	552	2700	842	23	119
